Test results as given in ChEMBL document CHEMBL1127087, “Synthesis and structure-activity relationships of 3,5-disubstituted 4,5-dihydro-6H-imidazo[1,5-a][1,4]benzodiazepin-6-ones at diazepam-sensitive and diazepam-insensitive benzodiazepine receptors” (J Med Chem, 1993).
pIC50, pKi: −log10 of the molar value.

Experiments:
[1] = target: GABA-A receptor; anion channel; test: Displacement of [3H]flunitrazepam from diazepam-sensitive GABA-A benzodiazepine receptor of rat cortical membrane
Procedure, shortened: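 Washed rat cerebral cortex membranes (adult male Sprague-Dawley) in Tris-citrate pH 7.4 with NaCl. [3H]flunitrazepam at about 1 nM final, 2 h at 4 °C, then filtration. Six to eight inhibitor concentrations were used; IC50 came from a sigmoid fit. Three determinations, mean ± SEM.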

[2] = Ratio between diazepam-insensitive (DI) site / diazepam-sensitive (DS) site
Procedure, shortened: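 Rat cerebellar membranes washed five times in 50 mM Tris-citrate pH 7.8 with NaCl. [3H]Ro 15-4513 at about 2 nM final, 60 min at 0–4 °C, then filtration. DS+DI binding was defined by Ro 15-1788 (10 μM) displacement and DI binding as the diazepam (10 μM)-insensitive part. 0.1 nM–1 μM inhibitor; Cheng-Prusoff Ki; duplicate assays, three experiments. Ratio is Ki DI/DS.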

[3] = target: GABA-A receptor; anion channel; test: […] from diazepam-insensitive GABA-A benzodiazepine receptor of rat cerebellar membrane
[4] = target: GABA-A receptor; anion channel; test: […] from diazepam-sensitive GABA-A benzodiazepine receptor of rat cerebellar membrane

Row | SMILES | pIC50 [1] | Ratio [2] | other results
1 | Cc1ccc(S(=O)(=O)c2ncn3c2CN(C)C(=O)c2ccccc2-3)cc1 | < 6.00 |  | 
2 | CCOC(=O)c1ncn2c1CN(C)C(=O)c1ccccc1-2 |  | 165 | 
3 | CCOC(=O)c1ncn2c1CNC(=O)c1ccccc1-2 | 6.79 |  | 
4 | CN1Cc2c(C3=NCCO3)ncn2-c2ccccc2C1=O | 6.16 |  | 
5 | CCOC(=O)c1ncn2c1CN(CCc1ccccc1)C(=O)c1ccccc1-2 | 6.47 |  | 
6 | CC(=O)Nc1ncn2c1CN(C)C(=O)c1ccccc1-2 | < 6.00 |  | 
7 | CCOC(=O)c1ncn2c1CN(Cc1ccccc1)C(=O)c1ccccc1-2 | 8.03 | 75 | 
8 | CCOC(=O)Nc1ncn2c1CN(C)C(=O)c1ccccc1-2 | < 6.00 |  | 
9 | CCOC(=O)c1ncn2c1CN(Cc1ccc(OC)cc1OC)C(=O)c1ccccc1-2 | 7.63 | 24 | pKi [3]: 6.90; pKi [4]: 8.27
10 | COC(=O)Nc1ncn2c1CN(C)C(=O)c1ccccc1-2 | < 6.00 |  | 
11 | CN1Cc2c(NC=O)ncn2-c2ccccc2C1=O | < 6.00 |  | 
12 | CCOC(=O)c1ncn2c1CN(C)C(=O)c1c(Cl)cccc1-2 |  | 100 | 
13 | Cc1noc(-c2ncn3c2CN(Cc2ccccc2)C(=O)c2ccccc2-3)n1 | 7.46 |  | pIC50 [3]: < 5.00
14 | Cc1noc(-c2ncn3c2CN(Cc2ccccc2)C(=O)c2cc(Cl)ccc2-3)n1 | 6.47 | 1.3 | 
15 | CN1Cc2c(N=C=S)ncn2-c2ccccc2C1=O | 6.13 |  | 
16 | CCOC(=O)c1ncn2c1CN(Cc1ccccc1)C(=O)c1c(Cl)cccc1-2 | 8.62 | 51 | 
17 | CCOC(=O)c1ncn2c1CN(Cc1ccccc1)C(=O)c1cc(Cl)ccc1-2 | 7.42 | 0.8 | pKi [3]: 8.85
18 | Cc1nnc(-c2ncn3c2CN(Cc2ccccc2)C(=O)c2ccccc2-3)o1 | < 6.00 |  | pIC50 [3]: < 5.00
19 | Cc1noc(-c2ncn3c2CN(Cc2ccccc2)C(=O)c2c(Cl)cccc2-3)n1 | 7.82 | 101 | 
20 | C=CCN1Cc2c(C(=O)OCC)ncn2-c2ccccc2C1=O | 6.80 |  | 
21 | CCCN1Cc2c(C(=O)OCC)ncn2-c2ccccc2C1=O | 6.62 |  | 
22 | CCOC(=O)c1ncn2c1CN(c1ccc(OC)cc1)C(=O)c1ccccc1-2 | < 6.00 |  | 
23 | CCOC(=O)c1ncn2c1CN(c1ccccc1)C(=O)c1ccccc1-2 | < 6.00 |  | 
